Common to all, as to assay type: functional, Canis lupus familiaris
The test system of test [1] is Canis familiaris. In words: Compound was tested for inotropic activity by measuring the concentration required to increase heart rate by 15% in the anesthetized dog after intravenous administration. An outline of the steps: (§1)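 Anesthetized dogs, one compound per animal, stabilized at least 30 min after surgery. Contractile force from a Walton-Brodie strain gauge arch sutured to the left ventricle, heart rate from lead II EKG, aortic pressure via femoral cannula. Readings at 5- to 10-min intervals before and after iv injection of at least three doses, with return to baseline between doses. Equieffective doses extrapolated from dose-response curves; means with 95% confidence intervals.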

The test system of test [2] is Canis familiaris. In words: Compound was tested for inotropic activity by measuring the concentration required to mean blood pressure by 20% in the anesthetized dog after intravenous administration. The method, boiled down:
as §1

The subject of test [3] is Canis familiaris. In words: Compound was tested for inotropic activity by measuring the concentration required to increase cardiac contractile force by 30% in the anesthetized dog after intravenous administration. An outline of the steps:
as §1

`Cc1[nH]c(O)nc1C(=O)c1ccncc1`: the Equieffective dose in test [1] worked out at 3.37 mg/kg; in test [2], 2.58 mg/kg; in test [3] it was 0.13 mg/kg.
Consider `Cc1[nH]c(O)nc1C(=O)c1cccnc1`, for which the figures for the Equieffective dose in test [1], in test [2] and in test [3] were greater than 3 mg/kg, greater than 3 mg/kg and 0.64 mg/kg, respectively.
On to `CCc1[nH]c(O)nc1C(=O)c1cc[n+]([O-])cc1`, for which the Equieffective dose in test [1], in test [2] and in test [3] was greater than 1 mg/kg in each case.
Consider `CCc1[nH]c(O)nc1C(=O)c1cccnc1Cl`, for which the Equieffective dose in test [1] was greater than 3 mg/kg; in test [2], greater than 3 mg/kg; in test [3], 0.31 mg/kg.
For the compound `Cc1[nH]c(O)nc1C(=O)c1ccccn1`, the Equieffective dose in test [1] is 3.29 mg/kg; in test [2], 1.91 mg/kg; in test [3], 1.57 mg/kg.
In the case of `Cc1[nH]c(O)nc1C(=O)c1cccnc1Cl`, the figures for the Equieffective dose in test [1], in test [2] and in test [3] were 5.1 mg/kg, greater than 10 mg/kg and 0.47 mg/kg, respectively.
In the same order, the values of `CCc1[nH]c(O)nc1C(=O)c1cccnc1` are greater than 3 mg/kg, greater than 3 mg/kg and 0.22 mg/kg.
`CCCc1[nH]c(O)nc1C(=O)c1ccncc1`: the Equieffective dose is 3.38 mg/kg in test [1], greater than 3 mg/kg in test [2] and 1.7 mg/kg in test [3].
Taken in the same sequence, the figures for `CCc1[nH]c(O)nc1C(=O)c1cnccc1Cl` were 11.8 mg/kg, 7.03 mg/kg and 0.56 mg/kg.
In the same order, the values of `CCc1[nH]c(O)nc1C(=O)c1ccccn1` are 0.83 mg/kg, greater than 3 mg/kg and 0.2 mg/kg.
In the same order, the values of `CCc1[nH]c(=O)[nH]c1C(=O)c1ccncc1` [PIROXIMONE] are 0.42 mg/kg, 1.7 mg/kg and 0.07 mg/kg.

(Values after ChEMBL document CHEMBL1123189, “4-Aroyl-1,3-dihydro-2H-imidazol-2-ones: a new class of cardiotonic agents. 2. Effect of 4-pyridoyl substituents and related compounds” (1986).)
